Measurements as given in ChEMBL document CHEMBL4145631, “Riluzole-Triazole Hybrids as Novel Chemical Probes for Neuroprotection in Amyotrophic Lateral Sclerosis” (ACS Med Chem Lett, 2018).
Activity calls are given as the source filed them. The rule behind the calls is not given here.

How the values were obtained:
[1] = tested on: Cortical neurone; experiment: Neuroprotective activity against kainate-induced cell death in mouse primary cortical neurons by caspase activation method; format: functional, cell-based
[2] = species: Mus musculus; experiment: Neuroprotective activity against kainate-induced cell death in mouse primary motor neurons by caspase activation method; format: functional
[3] = tested on: Cortical neurone; experiment: Neuroprotective activity against kainate-induced cell death in mouse primary cortical neurons by cell counting method; format: functional, cell-based
[4] = species: Mus musculus; experiment: Neuroprotective activity against kainate-induced cell death in mouse primary motor neurons by cell counting method; format: functional
[5] = tested on: Cortical neurone; experiment: Neuroprotective activity against kainate-induced cell damage in mouse primary cortical neurons assessed as reversal of kainate-induced reduction in calcium flux by fura-2-AM dye based fluorescence assay; format: functional
Procedure, shortened: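 Mouse primary cortical neurons loaded with fura-2AM for 45 min, washed, then depolarized with 10 mM KCl to drive Ca2+ entry through voltage-gated calcium channels. Flux read on a plate-based system.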

[6] = tested on: Cortical neurone; experiment: Neuroprotective activity against kainate-induced cell damage in mouse primary cortical neurons assessed as reduction in kainate-induced neurofilament loss by measuring increase in MAPK level at 1 uM pretreated followed by kainate challenge measured after 18 hrs by fluorescence assay; format: functional, cell-based; settings: in the assay text read “MAP2” for “MAPK”
Procedure, shortened: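 Mouse primary cortical neurons cultured as previously described; dendritic processes stained with anti-MAP2 antibody. Cell-profile perimeter measured by image analysis, each condition normalized to kainate-only.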

[7] = species: Mus musculus; experiment: Neuroprotective activity against kainate-induced cell death in mouse primary motor neurons by MTT assay; format: functional
[8] = tested on: Cortical neurone; experiment: Neuroprotective activity against kainate-induced cell death in mouse primary cortical neurons by MTT assay; format: functional, cell-based

Row | Compound | Activity [1] | Activity [2] | Activity [3] | Activity [4] | Activity [5] | Activity [6] | Activity [7] | Activity [8]
1 | CCOC(=O)c1cn(CCn2c(=N)sc3cc(OC(F)(F)F)ccc32)nn1 | inactive | inactive | inactive | inactive | Active | inactive | inactive | inactive
2 | N=c1sc2cc(OC(F)(F)F)ccc2n1CCn1cc(-c2ccc(F)cc2)nn1 | inactive | inactive | inactive | inactive | Active | inactive | inactive | inactive
3 | N=c1sc2cc(OC(F)(F)F)ccc2n1CCn1cc(-c2cc(F)cc(F)c2)nn1 | inactive | inactive | inactive | inactive | Active | inactive | inactive | inactive
4 | N=c1sc2cc(OC(F)(F)F)ccc2n1CCn1cc(-c2ccc(Cl)cc2)nn1 | inactive | inactive | inactive | inactive | Active | inactive | inactive | inactive
5 | Cc1ccccc1-c1cn(CCn2c(=N)sc3cc(OC(F)(F)F)ccc32)nn1 | inactive | inactive | inactive | inactive | Active | inactive | inactive | inactive
6 | CCCCCCc1ccc(-c2cn(CCn3c(=N)sc4cc(OC(F)(F)F)ccc43)nn2)cc1 | inactive | inactive | inactive | inactive | Active | inactive | inactive | inactive
7 | N=c1sc2cc(OC(F)(F)F)ccc2n1CCn1cc(-c2cccc(F)c2)nn1 | inactive | inactive | inactive | inactive | Active | inactive | inactive | inactive
8 | Cc1ccc(-c2cn(CCn3c(=N)sc4cc(OC(F)(F)F)ccc43)nn2)cc1 | inactive | inactive | inactive | inactive | Active | inactive | inactive | inactive
9 | N#Cc1ccc(-c2cn(CCn3c(=N)sc4cc(OC(F)(F)F)ccc43)nn2)cc1 | inactive | inactive | inactive | inactive | Active | inactive | inactive | inactive
10 | N=c1sc2cc(OC(F)(F)F)ccc2n1CCn1cc(-c2ccccc2Cl)nn1 | inactive | inactive | inactive | inactive | Active | inactive | inactive | inactive
11 | N=c1sc2cc(OC(F)(F)F)ccc2n1CCn1cc(Cc2ccccc2)nn1 | inactive | inactive | inactive | inactive | Active | inactive | inactive | inactive
12 | N=c1sc2cc(OC(F)(F)F)ccc2n1CCn1cc(-c2cc(F)c(F)c(F)c2)nn1 | inactive | inactive | inactive | inactive | Active | inactive | inactive | inactive
13 | CCCc1ccc(-c2cn(CCn3c(=N)sc4cc(OC(F)(F)F)ccc43)nn2)cc1 | inactive | inactive | inactive | inactive | Active | inactive | inactive | inactive
14 | N=c1sc2cc(OC(F)(F)F)ccc2n1CCn1cc(-c2ccc(N)cc2)nn1 | inactive | inactive | inactive | inactive | Active | inactive | inactive | inactive
15 | Cn1cncc1-c1cn(CCn2c(=N)sc3cc(OC(F)(F)F)ccc32)nn1 | inactive | inactive | inactive | inactive | Active | inactive | inactive | inactive
16 | N=c1sc2cc(OC(F)(F)F)ccc2n1CCn1cc(-c2ccc(C(F)(F)F)cc2)nn1 | inactive | inactive | inactive | inactive | Active | inactive | inactive | inactive
17 | CCCc1cn(CCn2c(=N)sc3cc(OC(F)(F)F)ccc32)nn1 | inactive | inactive | inactive | inactive | Active | inactive | inactive | inactive
18 | N=c1sc2cc(OC(F)(F)F)ccc2n1CCn1cc(CCc2ccccc2)nn1 | inactive | inactive | inactive | inactive | Active | inactive | inactive | inactive
19 | CC(C)Cc1cn(CCn2c(=N)sc3cc(OC(F)(F)F)ccc32)nn1 | inactive | inactive | inactive | inactive | Active | inactive | inactive | inactive
20 | CCCCCc1ccc(-c2cn(CCn3c(=N)sc4cc(OC(F)(F)F)ccc43)nn2)cc1 | inactive | inactive | inactive | inactive | Active | inactive | inactive | inactive
21 | N=c1sc2cc(OC(F)(F)F)ccc2n1CCn1cc(-c2ccccc2N)nn1 | inactive | inactive | inactive | inactive | Active | Active | inactive | inactive
22 | Cc1cccc(-c2cn(CCn3c(=N)sc4cc(OC(F)(F)F)ccc43)nn2)c1 | inactive | inactive | inactive | inactive | Active | inactive | inactive | inactive
23 | CN(C)c1ccc(-c2cn(CCn3c(=N)sc4cc(OC(F)(F)F)ccc43)nn2)cc1 | inactive | inactive | inactive | inactive | Active | inactive | inactive | inactive
24 | CCCCc1ccc(-c2cn(CCn3c(=N)sc4cc(OC(F)(F)F)ccc43)nn2)cc1 | inactive | inactive | inactive | inactive | Active | inactive | inactive | inactive
25 | N=c1sc2cc(OC(F)(F)F)ccc2n1CCn1cc(C2CCCCC2)nn1 | inactive | inactive | inactive | inactive | Active | inactive | inactive | inactive
26 | N=c1sc2cc(OC(F)(F)F)ccc2n1CCn1cc(-c2cc(C(F)(F)F)cc(C(F)(F)F)c2)nn1 | inactive | inactive | inactive | inactive | Active | inactive | inactive | inactive
27 | N=c1sc2cc(OC(F)(F)F)ccc2n1CCn1cc(-c2ccc(F)cc2F)nn1 | inactive | inactive | inactive | inactive | Active | inactive | inactive | inactive
28 | N=c1sc2cc(OC(F)(F)F)ccc2n1CCn1cc(-c2ccc(F)c(F)c2)nn1 | inactive | inactive | inactive | inactive | Active | inactive | inactive | inactive
